Activity calls are given as the source filed them. The calls are words filed in the database; no cut-off is given here. Numbered stars: 1 amine (or outer) side, 2 acyl side, 3 side chain; on linkers, the order of the positions; unused ones are H or OH. Square brackets hold non-standard residues; d marks the D form. Peptide text beside a SMILES is read from it. X4 = Cc1ccc(C[C@H](N)CN(CC(=O)[*:2])[*:1])cc1; X2 = N[C@@H](Cc1ccccc1)CN(CC(=O)[*:2])[*:1]
How the values were obtained:
Mus musculus [1] = species: Mus musculus; experiment: Compound was tested for agonistic activity against electrically evoked contraction (twitch response) in mouse vas deferens; NA means Inactive up to 10 uM; type: functional, organism-based
Method in brief: (§1)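 Mouse vas deferens held in Mg2+-free Krebs at 33 °C under 0.3 g resting tension. Field stimulation through platinum electrodes with supramaximal 1-ms pulses at 0.1 Hz, twitches recorded isotonically. After about 2 h equilibration, cumulative concentration-response curves built in 0.5 log steps up to 10 µM. pEC50 taken as the concentration giving half-maximal effect. Mean of at least 3 experiments.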

Mus musculus [2] = species: Mus musculus; experiment: Potency (Emax) against electrically evoked contraction (twitch response) in mouse vas deferens; NA means Inactive up to 10 uM; type: functional, organism-based; method in brief: as §1
Mus musculus [3] = species: Mus musculus; experiment: Compound was tested for the antagonistic activity on mouse vas deferens using NC(1-13)NH2 as agonist; type: functional
Method in brief: (§2)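 Electrically stimulated mouse vas deferens (Mg2+-free Krebs, 33 °C, 0.1 Hz, 1-ms pulses). Antagonist at 10 µM added 15 min before a cumulative NC(1-13)NH2 concentration-response curve. pKB calculated with the Gaddum-Schild equation, assuming a slope of 1, from the concentration ratio. Mean of at least 3 experiments, with 95% confidence limits.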

Nociceptin receptor = Nociceptin receptor (Mus musculus, UniProt P35377); experiment: Affinity to nociceptin receptors on mouse forebrain membranes by [3H]NC-NH2 displacement.
Sequence of Nociceptin receptor (P35377 whole entry): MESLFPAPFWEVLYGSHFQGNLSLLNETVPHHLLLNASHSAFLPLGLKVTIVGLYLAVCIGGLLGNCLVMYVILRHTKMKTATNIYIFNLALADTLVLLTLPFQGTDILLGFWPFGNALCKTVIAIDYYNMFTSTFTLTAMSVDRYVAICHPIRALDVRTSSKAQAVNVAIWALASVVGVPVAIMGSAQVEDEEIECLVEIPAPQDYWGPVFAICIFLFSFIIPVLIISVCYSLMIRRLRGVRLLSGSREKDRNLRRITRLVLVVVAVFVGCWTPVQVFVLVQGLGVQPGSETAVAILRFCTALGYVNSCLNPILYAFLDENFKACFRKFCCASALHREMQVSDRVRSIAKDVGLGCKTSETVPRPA
Method in brief: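 Forebrain membranes from male Swiss mice (25-30 g), homogenized in 50 mM Tris HCl, 2 mM EDTA, 100 µM PMSF, pH 7.4, then preincubated 30 min at 37 °C. Bound ligand separated by GF/C filtration. Ki obtained by nonlinear least-squares fitting.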

Mus musculus [4] = species: Mus musculus; experiment: Compound was tested for the antagonistic activity on mouse vas deferens using NC(1-13)NH2 as agonist; NA means Inactive up to 10 uM; type: functional, organism-based; method in brief: as §2

SMILES | Log EC50 (Mus musculus [1]) | Emax (Mus musculus [2]) | pKB (Mus musculus [3]) | Ki (Nociceptin receptor) | pKB (Mus musculus [4])
C[C@H](NC(=O)CNC(=O)[C@@H](NC(=O)[C@H](Cc1ccccc1)NC(=O)CNC(=O)CNC(=O)CNCc1ccccc1)[C@@H](C)O)C(=O)N[C@@H](CCCN=C(N)N)C(=O)N[C@@H](CCCCN)C(=O)N[C@@H](CO)C(=O)N[C@@H](C)C(=O)N[C@@H](CCCN=C(N)N)C(=O)N[C@@H](CCCCN)C(N)=O | inactive | inactive | 6.4 |  | 
CC(C)C[C@H](NC(=O)[C@H](CCCCN)NC(=O)[C@H](CCCN=C(N)N)NC(=O)[C@H](C)NC(=O)[C@H](CO)NC(=O)[C@H](CCCCN)NC(=O)[C@H](CCCN=C(N)N)NC(=O)[C@H](C)NC(=O)CNC(=O)[C@@H](NC(=O)[C@H](Cc1ccccc1)NC(=O)CNC(=O)CNC(=O)CNCc1ccccc1)[C@@H](C)O)C(=O)N[C@@H](C)C(=O)N[C@@H](CC(N)=O)C(=O)N[C@@H](CCC(N)=O)C(N)=O | inactive | inactive | 6.3 | 126 nM | 
CC(C)CNCC(=O)NCC(=O)NCC(=O)N[C@@H](Cc1ccccc1)C(=O)N[C@H](C(=O)NCC(=O)N[C@@H](C)C(=O)N[C@@H](CCCN=C(N)N)C(=O)N[C@@H](CCCCN)C(=O)N[C@@H](CO)C(=O)N[C@@H](C)C(=O)N[C@@H](CCCN=C(N)N)C(=O)N[C@@H](CCCCN)C(N)=O)[C@@H](C)O | inactive | inactive |  | 2510 nM | inactive
C[C@H](NC(=O)CNC(=O)[C@@H](NC(=O)[C@H](Cc1ccccc1)NC(=O)CNC(=O)CNC[C@@H](N)Cc1ccccc1)[C@@H](C)O)C(=O)N[C@@H](CCCN=C(N)N)C(=O)N[C@@H](CCCCN)C(N)=O (H-[X2]GFTGARK-NH2) | inactive | inactive | 5.1 | > 10000 nM | 
C[C@H](NC(=O)CNC(=O)[C@@H](NC(=O)[C@H](Cc1ccccc1)NC(=O)CNC(=O)CNC[C@@H](N)Cc1ccccc1)[C@@H](C)O)C(=O)N[C@@H](CCCN=C(N)N)C(=O)N[C@@H](CCCCN)C(=O)N[C@@H](CO)C(=O)N[C@@H](C)C(=O)N[C@@H](CCCN=C(N)N)C(N)=O (H-[X2]GFTGARKSAR-NH2) | inactive | inactive | 5.2 | 398 nM | 
C[C@H](NC(=O)CNC(=O)[C@@H](NC(=O)[C@H](Cc1ccccc1)NC(=O)CNC(=O)CNC[C@@H](N)Cc1ccccc1)[C@@H](C)O)C(=O)N[C@@H](CCCN=C(N)N)C(=O)N[C@@H](CCCCN)C(=O)N[C@@H](CO)C(=O)N[C@@H](C)C(=O)N[C@@H](CCCN=C(N)N)C(=O)N[C@@H](CCCCN)C(N)=O (H-[X2]GFTGARKSARK-NH2) | inactive | inactive | 6.8 | 10 nM | 
CC(C)C[C@H](NC(=O)[C@H](CCCCN)NC(=O)[C@H](CCCN=C(N)N)NC(=O)[C@H](C)NC(=O)[C@H](CO)NC(=O)[C@H](CCCCN)NC(=O)[C@H](CCCN=C(N)N)NC(=O)[C@H](C)NC(=O)CNC(=O)[C@@H](NC(=O)[C@H](Cc1ccccc1)NC(=O)CNC(=O)CNC[C@@H](N)Cc1ccccc1)[C@@H](C)O)C(=O)N[C@@H](C)C(=O)N[C@@H](CC(N)=O)C(=O)N[C@@H](CCC(N)=O)C(N)=O (H-[X2]GFTGARKSARKLANQ-NH2) | inactive | inactive | 7 | 20 nM | 
Cc1ccc(C[C@H](N)CNCC(=O)NCC(=O)N[C@@H](Cc2ccccc2)C(=O)N[C@H](C(=O)NCC(=O)N[C@@H](C)C(=O)N[C@@H](CCCN=C(N)N)C(=O)N[C@@H](CCCCN)C(=O)N[C@@H](CO)C(=O)N[C@@H](C)C(=O)N[C@@H](CCCN=C(N)N)C(=O)N[C@@H](CCCCN)C(N)=O)[C@@H](C)O)cc1 (H-[X4]GFTGARKSARK-NH2) | inactive | inactive | 5.7 | 631 nM | 
